Values after ≈ are worked out from the molar mass of the structure shown.
Assays:
Format in all cases: functional
[1] = system: Meyerozyma guilliermondii; assay: Tested for minimum inhibitory concentration against Candida guilliermondii 80 (C.g) at pH 4.5.
How it was run: (§1)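 Broth microdilution in malt extract broth, initial pH 4.5 or 6.5, with 1×10^3 CFU per 0.2 mL well of thawed stored cultures. Compound stocks were made in 5% DMSO/0.2% Tween 80 and diluted to final 0.05–100 μg/mL. Plates were incubated 48 h at 30 °C and read macroscopically. MIC was the lowest concentration with no detectable growth. Vehicle-only wells served as controls.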

Candida albicans [2] = assay: Tested for minimum subinhibitory concentration against Candida albicans 4 (Candida albicans) at pH 4.5.
How it was run: (§2)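 Malt extract broth microdilution at initial pH 4.5, 1×10^3 CFU/0.2 mL well, final compound 0.05–100 μg/mL diluted from DMSO/Tween 80 stocks. Incubation was 48 h at 30 °C with macroscopic reading. MSIC was the lowest concentration causing visible growth inhibition in at least two of three triplicates.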

Candida albicans [3] = assay: Tested for minimum subinhibitory concentration against Candida albicans 4 (Candida albicans) at pH 6.5.
How it was run: (§3)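 Malt extract broth microdilution, initial pH 6.5, inoculum 1×10^3 CFU per 0.2 mL well. Compound diluted from 0.08% stock (5% DMSO/0.2% Tween 80) to final 0.05–100 μg/mL. Macroscopic reading after 48 h, 30 °C. MSIC = lowest concentration giving visible growth inhibition in at least two of three triplicates. Vehicle-only negative controls.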

Candida albicans [4] = assay: Tested for minimum subinhibitory concentration against Candida albicans 88 (Candida albicans) at pH 4.5.; how it was run: as §2
Candida albicans [5] = assay: Tested for minimum subinhibitory concentration against Candida albicans 9 (Candida albicans) at pH 4.5.; how it was run: as §2
Candida albicans [6] = assay: Tested for minimum subinhibitory concentration against Candida albicans 9 (Candida albicans) at pH 6.5.; how it was run: as §3
Candida albicans [7] = assay: Tested for minimum subinhibitory concentration against Candida albicans 90 (Candida albicans) at pH 4.5.; how it was run: as §2
Candida albicans [8] = assay: Tested for minimum subinhibitory concentration against Candida albicans 26 (Candida albicans) at pH 4.5.; how it was run: as §2
Candida albicans [9] = assay: Tested for minimum inhibitory concentration against Candida albicans 124 (Candida albicans) at pH 6.5.
How it was run: (§4)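 Broth microdilution in malt extract broth, initial pH 6.5, 1×10^3 CFU per 0.2 mL well, from liquid-nitrogen-stored Sabouraud cultures. Compound from 0.08% stock in 5% DMSO/0.2% Tween 80, final 0.05–100 μg/mL. Visual reading after 48 h at 30 °C. MIC = lowest concentration with no detectable growth. Vehicle-only negative controls.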

Candida albicans [10] = assay: Tested for minimum inhibitory concentration against Candida albicans 26 (Candida albicans) at pH 6.5.; how it was run: as §4
Candida albicans [11] = assay: Tested for minimum inhibitory concentration against Candida albicans 4 (Candida albicans) at pH 4.5.; how it was run: as §1
Candida albicans [12] = assay: Tested for minimum inhibitory concentration against Candida albicans 88 (Candida albicans) at pH 6.5.; how it was run: as §4
Candida albicans [13] = assay: Tested for minimum inhibitory concentration against Candida albicans 9 (Candida albicans) at pH 6.5.; how it was run: as §4
Candida albicans [14] = assay: Tested for minimum inhibitory concentration against Candida albicans 90 (Candida albicans) at pH 4.5.; how it was run: as §1
Candida albicans [15] = assay: Tested for minimum inhibitory concentration against Candida albicans 124 (Candida albicans) at pH of 4.5.; how it was run: as §1
Candida albicans [16] = assay: Tested for minimum inhibitory concentration against Candida albicans 124 (Candida albicans) at pH of 6.5.; how it was run: as §1
[17] = system: Meyerozyma guilliermondii; assay: Tested for minimum subinhibitory concentration against Candida guilliermondii 80 (C.g) at pH 4.5.; how it was run: as §2
[18] = system: Meyerozyma guilliermondii; assay: Tested for minimum subinhibitory concentration against Candida guilliermondii 80 (C.g) at pH 6.5.; how it was run: as §3
Candida albicans [19] = assay: Tested for minimum subinhibitory concentration against Candida albicans 124 (Candida albicans) at pH 4.5.; how it was run: as §2
Pichia kudriavzevii [20] = assay: Tested for minimum inhibitory concentration against Candida krusei 132 (C.k) at pH 4.5.; how it was run: as §1
Pichia kudriavzevii [21] = assay: Tested for minimum inhibitory concentration against Candida krusei 132 (C.k) at pH 6.5.; how it was run: as §4
Pichia kudriavzevii [22] = assay: Tested for minimum subinhibitory concentration against Candida krusei 132 (C.k) at pH 6.5.; how it was run: as §3
Candida tropicalis [23] = assay: Tested for minimum inhibitory concentration against Candida tropicalis 43 (C.t) at pH of 6.5.; how it was run: as §1
Candida tropicalis [24] = assay: Tested for minimum subinhibitory concentration against Candida tropicalis 43 (C.t) at pH 4.5.; how it was run: as §2
Mus musculus [25] = assay: Tested for efficacy of compound in experimental vaginal candidosis (mouse) after intraperitoneal treatment at dosage of 4 x50 mg kg e-1
How it was run: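 Female NMRI mice (18–20 g; 10 per group) were hormonally conditioned and infected intravaginally with 3.5×10^4 CFU C. albicans no. 124 in 50 μL Sabouraud's glucose broth. Four doses were given by gavage or ip, at 2 h before and 2, 18 and 24 h after infection. One day after the last dose, vaginal swabs were plated on Sabouraud agar with streptomycin (0.1 mg/mL) for 48 h at 37 °C. Failed reisolation counted as cure.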

Mus musculus [26] = assay: Tested for efficacy of compound in experimental systemic candidosis (mouse) after intraperitoneal treatment at dosage of 8 *100 mg kg e-1
How it was run: (§5)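 Mice (female NMRI, 18–20 g; 10 per group) infected by tail-vein injection of 10⁶ CFU C. albicans no. 124. Compound was given intraperitoneally twice daily on 4 consecutive days, starting 2 h before inoculation. Efficacy was scored as survival rate up to day 9 after infection.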

Mus musculus [27] = assay: Tested for efficacy of compound in experimental systemic candidosis (mouse) after intraperitoneal treatment at dosage of 8 *50 mg kg e-1; how it was run: as §5
Mus musculus [28] = species: Mus musculus; assay: Tested for efficacy of compound in experimental systemic candidosis (mouse) after oral treatment at dosage of 8 *100 mg kg e-1
How it was run: (§6)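 Systemic candidiasis: female NMRI mice (18–20 g), 10 per group, infected by intravenous injection of 10⁶ CFU C. albicans no. 124 via lateral tail vein. Oral dosing twice daily on 4 consecutive days, starting 2 h before inoculation. Efficacy taken as survival rate up to day 9 after infection.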

Mus musculus [29] = species: Mus musculus; assay: Tested for efficacy of compound in experimental systemic candidosis (mouse) after oral treatment at dosage of 8 *200 mg kg e-1; how it was run: as §6
Rattus norvegicus = assay: Tested for efficacy of compound in experimental vaginal candidosis (rat) after intraperitoneal treatment at dosage of 2x 50 mg kg e-1
How it was run: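 Female Wistar rats (~150 g; 10 per group) were hormonally conditioned and infected intravaginally with 3.5×10^4 CFU C. albicans no. 124 in 50 μL broth. Intraperitoneal dosing was given twice, 2 h before and 18 h after infection. Swabs taken one day after the last dose were plated on streptomycin Sabouraud agar (48 h, 37 °C). Cure meant failed reisolation.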

Candida tropicalis [30] = assay: Tested for minimum inhibitory concentration against Candida tropicalis (C.t) at pH 4.5.; how it was run: as §1
[31] = system: Meyerozyma guilliermondii; assay: Tested for minimum inhibitory concentration against Candida guilliermondii 80 (C.g) at pH 6.5.; how it was run: as §4
Pichia kudriavzevii [32] = assay: Tested for minimum subinhibitory concentration against Candida krusei 132 (C.k) at pH 4.5.; how it was run: as §2

CC[C@@H](C)[C@H]1C(=O)NCC(=O)N(C)[C@@H](C(C)C)C(=O)N[C@@H](Cc2ccc(OC)cc2)C(=O)O[C@H](C)C(=O)N2CCCC[C@H]2C(=O)N(C)[C@@H](C(C)C)C(=O)N[C@@H](C(C)C)C(=O)N(C)[C@@H](CC(=O)O)C(=O)N(C)[C@@H]([C@@H](C)CC)C(=O)N1C showed an MIC [1] of 6.25 µg/mL (≈ 5.55 µM), an MSIC (Candida albicans [2]) of 0.78 µg/mL and an MSIC (Candida albicans [3]) of 12.5 µg/mL. For the same compound, the MSIC (Candida albicans [4]) was 0.78 µg/mL, the MSIC (Candida albicans [5]) was 0.78 µg/mL and the MSIC (Candida albicans [6]) was 12.5 µg/mL. For the same compound, the MSIC (Candida albicans [7]) was 0.78 µg/mL, the MSIC (Candida albicans [8]) was 0.78 µg/mL and the MIC (Candida albicans [9]) was 50 µg/mL (≈ 44.4 µM). It also gave an MIC (Candida albicans [10]) greater than 100 µg/mL, an MIC (Candida albicans [11]) of 6.25 µg/mL (≈ 5.55 µM) and an MIC (Candida albicans [12]) of 100 µg/mL (≈ 88.8 µM). It also gave an MIC (Candida albicans [13]) greater than 100 µg/mL, an MIC (Candida albicans [14]) of 3.12 µg/mL (≈ 2.77 µM) and an MIC (Candida albicans [15]) of 1.56 µg/mL (≈ 1.38 µM). For the same compound, the MIC (Candida albicans [16]) was 50 µg/mL (≈ 44.4 µM), the MSIC [17] was 0.8 µg/mL and the MSIC [18] was 12.5 µg/mL. For the same compound, the MSIC (Candida albicans [19]) was 0.4 µg/mL, the MIC (Pichia kudriavzevii [20]) was greater than 100 µg/mL and the MIC (Pichia kudriavzevii [21]) was greater than 100 µg/mL. For the same compound, the MSIC (Pichia kudriavzevii [22]) was 3.12 µg/mL, the MIC (Candida tropicalis [23]) was 100 µg/mL (≈ 88.8 µM) and the MSIC (Candida tropicalis [24]) was 0.8 µg/mL. It also gave an Efficacy (Mus musculus [25]) of 7%, an Efficacy (Mus musculus [26]) of 100% and an Efficacy (Mus musculus [27]) of 20%. The Efficacy (Mus musculus [28]) was 40%, the Efficacy (Mus musculus [29]) was 90% and the Efficacy (Rattus norvegicus) was 0%. The MIC (Candida tropicalis [30]) was 1.56 µg/mL (≈ 1.38 µM), the MIC [31] was greater than 100 µg/mL and the MSIC (Pichia kudriavzevii [32]) was 1.56 µg/mL.

— ChEMBL document CHEMBL1127799, “Derivatives of a novel cyclopeptolide. 1. Synthesis, antifungal activity, and structure-activity relationships” (1994)
